An excerpt weighted towards active compounds, which were near 3.6% of everything screened.
CSC inhib = cancer stem cell inhibition; inhibition, % at 7.5 µM; cancer stem cell-like cells viability, luminescence; 1.1% of 300,000 active; AID 2717; in the data active means inhibition above about 75%; inconclusive means no clear call, values can overlap the other calls; tested in HMLE shEcad cells
HIF act = HIF pathway transcriptional activation | 0.32% of 300,000 active | U2OS HRE-luciferase reporter, luminescence; normalized: DMSO 0%, desferrioxamine 100% | activation, % at 7.5 µM (by protocol) | AID 1910;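 active means mean activation of at least 10% of the iron chelator positive control signal, with at least half of replicates also reaching 10%; inconclusive means mean and replicate majority disagree about reaching 10%; inactive means mean and most replicates under 10%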
PfHsp90 yeast 2 = inhibits growth of yeast expressing Plasmodium falciparum Hsp90 | S. cerevisiae expressing PfHsp90, BacTiter-Glo ATP, 48 h; yeast lacking PDR1 and PDR3 efflux regulators | inhibition, % at 9.4 µM | 0.32% of 310,000 active | AID 504621;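 active means every replicate shows inhibition above about 80%, whatever the replicate mean, limit read from the data; inconclusive means mean inhibition reaches the set limit but some replicate falls short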
SKKanGAS inh = blocks kanamycin growth of S. pyogenes SKKanGAS strain; BacTiter-Glo, 6 h; 1.3% of 300,000 active; inhibition, % at 7.5 µM;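 active means mean replicate score, as percent of positive control median, at least 50; inconclusive means mean below 50 but one replicate at or above 50; inactive means mean and every replicate below 50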;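 further: strain carries kanamycin resistance gene driven by streptokinase promoter and grows in 40 µg/ml kanamycin; loss of luminescence reflects streptokinase promoter inhibition or plain growth inhibition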
Beta cell apopt = blocks beta cell apoptosis; INS-1E cytokine-induced death, ATP luminescence, 48 h; percent of positive-control rescue, neutral wells zero; protection from apoptosis, % (test concentration not listed); 0.8% of 300,000 active; AID 435005;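 active means Every replicate reaches about 75%, or at least half do and their mean reaches it too, limit read from the data; inconclusive means At least half of replicates reach the limit but their mean does not; inactive means Under half of replicates reach the limit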;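 further: higher means more ATP so stronger rescue from cytokine killing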
T cruzi inh = T. cruzi replication inhibition. inhibition, % (concentration not given with the values). 1.4% of 300,000 active. T. cruzi beta-gal in NIH3T3, luminescence, 90 h;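 active means mean inhibition across valid replicates above about 55%, limit read from the data; inconclusive means mean below that limit but half or more replicates reach it; inactive means mean below it, under half of replicates reach it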;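 further: signal also drops with host cell toxicity which is not excluded here; higher percent means less beta-gal luminescence so fewer parasites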
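System: NIH/3T3 fibroblasts plus reporter T. cruzi. Medium: DMEM plus 2% FBS. Probe or stimulus: 5000 reporter trypomastigotes per well. Compound: single 50 nL compound addition per well in DMSO. Incubation: co-culture of at least 90 h after 3 h attachment. Detection: GalScreen β-gal luminescence, detergent lysis, 60 min. Evaluation: parasite load inhibition, %.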
Numbers stand for hits; n = inactive; u = inconclusive; x = not tested or not shown; + = active, no number.

SMILES	CSC inhib	HIF act	PfHsp90 yeast 2	SKKanGAS inh	Beta cell apopt	T cruzi inh
COc1ccc(C(=O)NCC(=O)N/N=C/c2cn[nH]c2-c2ccccc2)cc1	n	n	x	n	n	n
Cc1ccc(C)c(NC(=O)c2ccccc2NS(=O)(=O)c2cc([N+](=O)[O-])ccc2C)c1	97	n	n	x	112	n
c1ccc(CN2CCN(C(c3ccccc3)c3ccccc3)CC2)cc1	n	n	n	n	n	n
COc1ccc(-c2oc3c4c(cc(OC)c3c(=O)c2CC=C(C)C)OC(C)(C)C=C4)c(OC)c1	101	n	x	n	n	65
C=CCn1c(COc2ccccc2)nnc1SCC(=O)N/N=C/c1cc(Cl)ccc1O	n	n	n	63	n	n
CNC(=S)N1N=C(c2ccc(Br)cc2)CC1c1ccc(N(C)C)cc1 (stereo not drawn)	n	n	n	n	n	n
CCN1CCN(Cc2ccc(NC(=O)c3cc(NC(=O)c4cncc(-c5ccc(C#N)cc5)c4)cc(OC)c3)cc2C(F)(F)F)CC1	n	n	n	n	87	n
COc1cccc(/C=C2/CCC(CN(C)C)C2=O)c1 (stereo not drawn)	x	x	146	x	x	x
CCC(CO)Oc1cc(NCc2ccc(F)cc2)c2ncn(C(C)C)c2c1 (stereo not drawn)	x	x	x	x	n	x
CC(=O)NCc1ccc(C(=O)CCl)cc1	n	n	n	n	n	61
O=C1c2ccccc2C(=O)c2c1cccc2N1CCCC1	n	n	n	n	n	n
COc1ccc(C(=O)NC(=S)NNC(=O)c2ccc(C)cc2)cc1	n	n	n	83	n	n
Cc1ccc(S(=O)(=O)CC2CSc3nc4ccccc4n32)cc1 (stereo not drawn)	n	n	n	n	92	n
Cc1sc2ncnc(N3CCC(C(=O)Nc4ccc(Cl)cc4Cl)CC3)c2c1C	n	n	n	50	n	n
CCC(CC)NC(=O)C1CCN(c2ccc(S(=O)(=O)N3CCOCC3)cc2[N+](=O)[O-])CC1	n	x	n	x	n	x
O=C(NCCc1ccccc1)c1ccc(NC(=O)C2CCCC2)cc1	x	x	n	x	x	x
CC(=O)N1c2ccc(S(=O)(=O)N(C)CC(=O)NC3CCCC3)cc2CC1C (stereo not drawn)	n	n	n	n	n	n
COc1cc(F)c(C2=CC(=O)C[C@H](c3ccc(Cl)cc3)C2)cc1F	78	x	n	x	n	x
O=C(O)c1ccc(NC(=S)NC(=O)c2cccc(COc3ccccc3)c2)cc1	x	n	n	58.1	n	n
CCOC(=O)c1cc2c(c(CCO)n1)[C@H](CCO)N(S(=O)C(C)(C)C)C2 (stereo partly drawn)	x	x	n	x	x	x
CCN(C(=O)COC(=O)c1nccnc1N)c1cccc2ccccc12	n	x	n	x	n	x
Cc1ccc(-c2ccc(SCC(=O)c3ccccc3)nn2)cc1	n	n	n	n	n	n
CCCn1c(=O)c(C(=O)Nc2ccccc2C(=O)OCC)c(O)c2ccccc21	x	x	x	n	n	x
CC(=O)N(CN1C(=O)c2ccccc2C1=O)c1ccc2c(c1)oc1ccccc12	n	n	n	n	n	n
COc1ccc(/C=C2\SC(=N)N(c3nccs3)C2=O)cc1OC	77.4	n	n	89.0	n	57.8
SMILES	CSC inhib	HIF act	PfHsp90 yeast 2	SKKanGAS inh	Beta cell apopt	T cruzi inh
O=S(=O)(/C(=C/c1ccc(C(F)(F)F)cc1)c1nc2ccccc2[nH]1)c1ccccc1	101	n	n	n	100	n
O=C(CCc1ccccc1)Nc1ccnn1C1CCN(C/C=C/c2ccccc2)CC1	n	434.5	n	n	n	n
Cc1ccccc1CNC(=O)Nc1ccc(Cl)cc1	n	n	n	n	n	n
Cc1cccc2c1NC(=O)/C2=C\C(=O)c1cccs1	82.6	n	n	n	n	n
Cc1cccc(CN2CCC(CNC(=O)Cn3ncc4c([nH]c5ccccc54)c3=O)CC2)c1	n	n	n	n	x	n
CCCNC(=O)c1nnsc1S(=O)(=O)c1ccc(Cl)cc1	x	x	104.7	x	x	x
Cn1nc(-c2ccc(Cl)cc2)nc2c(=O)n(C)c(=O)nc1-2	118.5	n	x	84.3	99.4	55.8
COc1cccc(Cn2cc(C(=O)NCCN(C)C)nn2)c1	n	n	n	n	n	n
CC(C)(C)c1cc(C(=O)N2CCN(c3ncccn3)CC2)ccn1	n	882	n	n	n	n
COc1ccc2cc3cc(C(=O)Nc4ccccc4N4CCN(C)CC4)oc3nc2c1	n	n	n	n	n	67
O=C(CNc1ccccc1)N/N=C/c1ccc([N+](=O)[O-])o1	n	n	x	n	n	64
COc1ccc2nc(Nc3nc4cc5c(cc4s3)OCO5)sc2c1	n	n	n	84.2	n	n
CCCC(=O)Nc1c(-c2ccccc2Cl)c(=O)c2ccccc2n1C	n	n	n	n	n	n
Cc1ccc(S(=O)(=O)c2c(C)cc(C)nc2Cl)c(C)c1	n	n	n	n	n	59.1
CCCCOC(=O)c1ccc(NC(=S)NC(=O)c2ccco2)cc1	n	n	n	n	n	n
CC(C)=CCC/C(C)=C/CNC(=O)C[C@H]1C[C@H](C(=O)N2CCOCC2)[C@@]2(CCC3CCCC3)c3[nH]c4cc(-c5ccco5)ccc4c3CCN2C1=O	x	x	n	x	x	x
O=C(COC(=O)c1cccnc1Cl)NC(=O)c1ccc(OC(F)F)cc1	n	x	n	x	n	x
O=C(c1ccc(CSc2ccccc2)cc1)N1CCN(c2ccccc2)CC1	+	n	n	n	n	n
O=C(NC1CCCCCC1)c1ccc[nH]c1=S	n	n	n	n	n	58
Cc1cccc(Nc2nc(N)nc(CN3CCN(c4ccc(F)cc4)CC3)n2)c1	n	n	x	65	n	n
Cc1cccc(N2CCN(C(c3ccncc3)c3nnnn3C(C)(C)C)CC2)c1C (stereo not drawn)	n	n	n	n	n	64
O=C(C1=C[C@@H](c2ccc(C(F)(F)F)cc2)C[C@@H](OCc2ccc(CO)cc2)O1)N1CCN(Cc2ccc3c(c2)OCO3)CC1	n	n	n	n	n	n
COc1ccc(C2CC(c3ccc(C)o3)=NN2C(C)=O)cc1 (stereo not drawn)	x	n	n	n	n	n
c1ccc(C[C@H]2CN=C(Nc3ccccc3)N2CC2CCCCCC2)cc1	n	x	n	x	n	x
COc1cc(C(=O)NNC(=O)/C=C/c2ccccc2)cc(OC)c1OC	n	x	n	x	n	x
O=C1c2ccccc2[C@@H]2C[C@H]3O[C@H]3CCN12	x	x	n	x	x	x

Bioassay records as filed in PubChem.
